Source: ChEMBL document CHEMBL4400528, “Discovery and Optimization of Selective and in Vivo Active Inhibitors of the Lysophosphatidylserine Lipase α/β-Hydrolase Domain-Containing 12 (ABHD12)” (J Med Chem, 2019)
The source made the active and inactive calls. No cut-off for these calls is given here.

How the values were obtained:
[1] = target: T1, Lysophosphatidylserine lipase ABHD12 (Mus musculus, UniProt Q99LR1); assay: Inhibition of JJH350 binding to ABHD12 in mouse brain membrane proteome incubated for 20 mins by CuAAC fluorescence dependent gel-based competitive ABPP assay; format: cell membranes
T1 sequence (Q99LR1 whole entry): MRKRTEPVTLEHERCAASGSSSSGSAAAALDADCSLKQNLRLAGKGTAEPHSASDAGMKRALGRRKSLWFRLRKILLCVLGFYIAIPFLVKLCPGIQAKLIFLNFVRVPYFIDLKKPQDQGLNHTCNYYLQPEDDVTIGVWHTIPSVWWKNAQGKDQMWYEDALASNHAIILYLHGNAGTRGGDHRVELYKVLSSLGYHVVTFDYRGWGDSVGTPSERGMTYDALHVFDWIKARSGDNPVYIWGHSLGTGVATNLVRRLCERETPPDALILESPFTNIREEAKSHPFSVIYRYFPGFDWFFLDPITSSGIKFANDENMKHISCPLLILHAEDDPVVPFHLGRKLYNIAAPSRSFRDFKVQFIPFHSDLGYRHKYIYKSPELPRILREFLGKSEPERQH
Outline: (§1)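 Brain membrane fraction (1 mg/mL; DPBS homogenate, 16,000 x g pellet) treated with inhibitor for 20 min at room temperature. JJH350 (2 μM) added for 45 min at 37 °C, then CuAAC with rhodamine-PEG3-azide, CuSO4, TBTA and TCEP for 1 h at room temperature. Run on 10% SDS-PAGE and read by in-gel fluorescence. ABHD12 band normalized to control-treated sample (100%); IC50 from log dose-response fit.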

[2] = target: T2, Lysophosphatidylserine lipase ABHD12 (Mus musculus) (UniProt Q99LR1); assay: Inhibition of JJH350 binding to ABHD12 in mouse brain membrane proteome at 2 uM after 20 mins by CuAAC based fluorescence scanning assay relative to control; format: cell membranes; outline: as §1
T2 sequence (whole entry): T1 sequence (Q99LR1 whole entry)

[3] = target: T2, Lysophosphatidylserine lipase ABHD12 (Mus musculus); assay: Inhibition of JJH350 binding to ABHD12 in mouse brain membrane proteome at 10 uM after 20 mins by CuAAC based fluorescence scanning assay relative to control; format: cell membranes; outline: as §1
[4] = target: T3, Lysophosphatidylserine lipase ABHD12 (Homo sapiens) (UniProt Q8N2K0); assay: Inhibition of ABHD12 in PMA-differentiated human THP1 cells assessed as increase in CCL3 production at 1 uM treated simultaneously with IFN-gamma/LPS for 24 hrs and measured 6 to 24 hrs after stimulation
T3 sequence (whole entry): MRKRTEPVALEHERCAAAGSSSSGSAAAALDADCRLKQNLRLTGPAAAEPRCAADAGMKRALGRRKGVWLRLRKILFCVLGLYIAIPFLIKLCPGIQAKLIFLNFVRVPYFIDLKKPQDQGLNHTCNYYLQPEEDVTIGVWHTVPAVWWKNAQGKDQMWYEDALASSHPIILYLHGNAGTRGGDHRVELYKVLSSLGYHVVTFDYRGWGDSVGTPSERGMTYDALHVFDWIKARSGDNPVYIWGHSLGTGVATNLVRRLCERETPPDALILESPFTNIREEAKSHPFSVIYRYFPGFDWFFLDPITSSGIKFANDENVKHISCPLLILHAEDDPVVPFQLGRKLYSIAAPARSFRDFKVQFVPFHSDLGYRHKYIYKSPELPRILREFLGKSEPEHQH
Outline: (§2)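 THP-1 cells grown in RPMI/10% FBS/0.05 mM 2-mercaptoethanol, plated 2.5×10^6 per well. Treated 24 h with 150 ng/mL PMA, washed, rested 24 h. Polarized to M1 with 20 ng/mL IFN-γ plus 10 pg/mL LPS for 24 h. Compound or DMSO (test 0.1–1 μM) present at every step. Media sampled 6 and 24 h after stimulation; cytokines by MSD V-Plex. Mean ± SEM, four biological experiments.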

[5] = target: T3, Lysophosphatidylserine lipase ABHD12 (Homo sapiens); assay: Inhibition of ABHD12 in PMA-differentiated human THP1 cells assessed as increase in CCL4 production at 1 uM treated simultaneously with IFN-gamma/LPS for 24 hrs and measured 6 to 24 hrs after stimulation; outline: as §2
[6] = target: T3, Lysophosphatidylserine lipase ABHD12 (Homo sapiens); assay: Inhibition of ABHD12 in PMA-differentiated human THP1 cells assessed as increase in TNF-alpha production at 1 uM treated simultaneously with IFN-gamma/LPS for 24 hrs and measured 6 to 24 hrs after stimulation; outline: as §2
[7] = target: T3, Lysophosphatidylserine lipase ABHD12 (Homo sapiens); assay: Inhibition of ABHD12 in PMA-differentiated human THP1 cells assessed as increase in IL-1beta production at 1 uM treated simultaneously with IFN-gamma/LPS for 24 hrs and measured 6 to 24 hrs after stimulation; outline: as §2
Mus musculus = assay: In vivo inhibition of JJH350 binding to ABHD12 in mouse at 30 mg/kg, ip treated for 4 hrs by CuAAC based fluorescence scanning assay; format: functional, organism-based
Outline: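 Mice injected i.p. at 10 μL/g body weight with fresh suspension in EtOH/PEG40/DPBS 1:1:18. Anesthetized with isoflurane, killed by cervical dislocation, tissues harvested. Tissues dounce-homogenized in DPBS; membrane fraction from 16,000 x g spin. Labelled with JJH350, then CuAAC to rhodamine-azide, SDS-PAGE and fluorescence scanning.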

[8] = target: T1, Lysophosphatidylserine lipase ABHD12; assay: Inhibition of FP-Rh probe binding to ABHD12 in mouse brain membrane proteome incubated for 45 mins by CuAAC fluorescence dependent gel-based competitive ABPP assay; format: cell membranes
Outline: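 Mouse brain membrane proteome (1 mg/mL) preincubated with inhibitor for 45 min at 37 °C. Labelled with FP-Rh (1 μM) or JJH350 (2 μM) for 45 min at 37 °C. JJH350 samples were clicked to Rh-N3 (25 μM) by CuAAC for 60 min at room temperature. Read by 10% SDS-PAGE and in-gel fluorescence scanning. Band intensity taken relative to control (100%), and IC50 from log(inhibitor) vs normalized response.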

[9] = target: T3, Lysophosphatidylserine lipase ABHD12 (Homo sapiens); assay: Inhibition of ABHD12 (unknown origin) expressed in HEK293T cell membranes at 10 uM using 17:1 lyso-PS as substrate preincubated for 20 mins followed by substrate addition measured after 30 mins by LC-MS analysis
Outline: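 Membranes from HEK293T overexpressing ABHD12 (0.25 mg/mL) in DPBS preincubated with compound for 20 min at room temperature. 17:1 lyso-PS added (100 μM final) and incubated 30 min at 37 °C. Quenched with 2:1 CHCl3/MeOH containing 1 nmol 15:0 FFA internal standard. Organic phase analyzed by LC-MS on C18 with NH4OH-containing gradient.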

[10] = target: T3, Lysophosphatidylserine lipase ABHD12 (Homo sapiens); assay: Time dependent inhibition of FP-Rh binding to ABHD12 (unknown origin) expressed in HEK293T cell membranes by gel-based ABPP assay

| Structure (SMILES) | IC50 [1] [nM] | inhibition [2] [%] | inhibition [3] [%] | other results |
| --- | --- | --- | --- | --- |
| Cc1c(Oc2ccc(OC(F)(F)F)cc2)ccnc1N1CCC(NC(=S)Nc2cccnc2)CC1 | 26 | – | – | – |
| FC(F)(F)c1cnc(N2CCC(NC(=S)Nc3cnc4ccccc4c3)CC2)c(Cl)c1 | – | 0 | 2 | – |
| FC(F)(F)c1cnc(N2CCC(NC(=S)N3CCCc4ccccc43)CC2)c(Cl)c1 | – | 0 | 0 | – |
| FC(F)(F)Oc1ccc(Oc2ccnc(N3CCCC(NC(=S)Nc4cccnc4)C3)c2Cl)c(Cl)c1 (centres undefined) | 90000 | – | – | – |
| FC(F)(F)c1cnc(NCCCCCCNC(=S)Nc2cccnc2)c(Cl)c1 | – | 22 | 70 | – |
| Fc1ccc(Oc2ccnc(N3CCC(NC(=S)Nc4cccnc4)CC3)c2)cc1 | 1400 | – | – | – |
| FC(F)(F)Oc1ccc(Oc2ccnc(N3CCC(NC(=S)Nc4cccnc4)CC3)c2Cl)cc1 | 25 | – | – | – |
| CN(C(=S)Nc1cccnc1)C1CCN(c2ncc(C(F)(F)F)cc2Cl)CC1 | – | 31 | 61 | – |
| COc1ccc(Oc2ccnc(N3CCC(NC(=S)Nc4cccnc4)CC3)c2)cc1 | 2900 | – | – | – |
| FC(F)(F)c1cccc(N2CCC(NC(=S)Nc3cccnc3)CC2)n1 | 630 | – | – | – |
| FC(F)(F)c1cnc(NCCCCNC(=S)Nc2cccnc2)c(Cl)c1 | – | 12 | 35 | – |
| S=C(Nc1cccnc1)NC1CCN(c2cc(OCC3CC3)ccn2)CC1 | 4700 | – | – | – |
| FC(F)(F)c1cnc(N2CCCC(NC(=S)Nc3cccnc3)C2)c(Cl)c1 (centres undefined) | – | 0 | 4 | – |
| N#Cc1c(Oc2ccc(OC(F)(F)F)cc2)ccnc1N1CCC(NC(=S)Nc2cccnc2)CC1 | 180 | – | – | – |
| FC(F)(F)Oc1ccccc1Oc1ccnc(N2CCC(NC(=S)Nc3cccnc3)CC2)c1Cl | 96 | – | – | – |
| FC(F)(F)c1cc(N2CCC(NC(=S)Nc3cccnc3)CC2)ncc1Cl | 1400 | – | – | – |
| O=C(Nc1cccnc1)NC1CCN(c2ncc(C(F)(F)F)cc2Cl)CC1 | – | 1 | 29 | – |
| Cc1cnc(N2CCC(NC(=S)Nc3cccnc3)CC2)c(Cl)c1 | 3100 | – | – | – |
| S=C(Nc1cccnc1)NC1CCN(c2ncccc2Cl)CC1 | > 5000 | – | – | – |
| FC(F)(F)c1ccc(N2CCC(NC(=S)Nc3cccnc3)CC2)nc1 | 1900 | – | – | – |
| FC(F)(F)Oc1cccc(Oc2ccnc(N3CCC(NC(=S)Nc4cccnc4)CC3)c2Cl)c1 | 89 | – | – | – |
| S=C(Nc1cccnc1)NC1CCN(c2cc(OCc3ccccc3)ccn2)CC1 | 2800 | – | – | – |
| COc1ccc(NC(=S)NC2CCN(c3ncc(C(F)(F)F)cc3Cl)CC2)cn1 | – | 0 | 1 | – |

| Structure (SMILES) | IC50 [1] [nM] | inhibition [2] [%] | inhibition [3] [%] | other results |
| --- | --- | --- | --- | --- |
| FC(F)(F)c1cnc(N2CCC(NC(=S)Nc3cccnc3)C2)c(Cl)c1 (centres undefined) | – | 1 | 12 | – |
| S=C(Nc1cccnc1)NC1CCN(c2cc(Oc3ccccc3)ccn2)CC1 | 1900 | – | – | – |
| FC(F)(F)c1cnc(N2CCCC(NC(=S)Nc3cccnc3)CC2)c(Cl)c1 (centres undefined) | – | 9 | 59 | – |
| FC(F)(F)c1cnc(N2CCC(NC(=S)Nc3ccccc3)CC2)c(Cl)c1 | – | 66 | 96 | – |
| FC(F)(F)Oc1ccc(Oc2ccnc(N3CCC(NC(=S)Nc4cccnc4)CC3)c2)cc1 | 410 | – | – | – |
| FC(F)(F)c1cnc(NCCCCCNC(=S)Nc2cccnc2)c(Cl)c1 | – | 54 | 90 | – |
| FC(F)(F)c1cnc(N2C3CCC2CC(NC(=S)Nc2cccnc2)C3)c(Cl)c1 (centres undefined) | – | 19 | 63 | – |
| FC(F)(F)Oc1ccc(Oc2ccnc(N3CCC(NC(=S)Nc4cccnc4)CC3)c2Cl)cc1Cl | 33 | – | – | – |
| S=C(Nc1cccnc1)NC1CCN(c2cc(OC3CCCCC3)ccn2)CC1 | 3400 | – | – | – |
| FC(F)(F)c1cc(Cl)nc(N2CCC(NC(=S)Nc3cccnc3)CC2)c1 | 540 | – | – | – |
| FC(F)(F)Oc1ccc(Oc2ccnc(N3CCC[C@H](NC(=S)Nc4cccnc4)C3)c2Cl)c(Cl)c1 | > 100000 | – | – | inhibition [4]: inactive; inhibition [5]: inactive; inhibition [6]: inactive; inhibition [7]: inactive |
| S=C(Nc1cccnc1)NC1CCN(c2cc(Cl)ccn2)CC1 | 2100 | – | – | – |
| FC(F)(F)c1ccnc(N2CCC(NC(=S)Nc3cccnc3)CC2)c1 | 640 | – | – | – |
| COc1ccc(N2CCN(C(=O)ON3C(=O)C4CN(C(=O)c5ccc(Oc6ccccc6)cc5)CCN4C3=O)CC2)cc1 (centres undefined) | – | – | – | inhibition (Mus musculus): Active; IC50 [8]: 320 nM |
| FC(F)(F)Oc1ccc(Oc2ccnc(N3CCC(NC(=S)Nc4cccnc4)CC3)c2C(F)(F)F)cc1 | 2800 | – | – | – |
| FC(F)(F)c1ccnc(N2CCC(NC(=S)Nc3cccnc3)CC2)c1Cl | 300 | – | – | – |
| COc1ccc(N2CCN(C(=O)ON3C(=O)C4CN(Cc5ccc(Oc6ccccc6)cc5)CCN4C3=O)CC2)cc1 (centres undefined) | – | – | – | IC50 [8]: > 10000 nM |
| FC(F)(F)c1cccnc1N1CCC(NC(=S)Nc2cccnc2)CC1 | > 5000 | – | – | – |
| FC(F)(F)Oc1ccc(Oc2ccnc(N3CCC[C@@H](NC(=S)Nc4cccnc4)C3)c2Cl)c(Cl)c1 | 100000 | – | – | – |
| COc1ccnc(N2CCC(NC(=S)Nc3cccnc3)CC2)c1 | > 5000 | – | – | – |
| Cc1cnc(N2CCN(NC(=S)Nc3cccnc3)CC2)c(Cl)c1 | > 50000 | – | – | inhibition [9]: inactive |
| FC(F)(F)c1cnc(NCCCNC(=S)Nc2cccnc2)c(Cl)c1 | – | 0 | 0 | – |
| FC(F)(F)c1cnc(N2CCC(NC(=S)Nc3cccnc3)CC2)c(Cl)c1 | 1100 | 89 | 96 | TDI [10]: inactive |
